Source: ChEMBL document CHEMBL1156217, “Antioxidant and antiproliferative activities of hydroxyl-substituted Schiff bases” (Bioorg Med Chem Lett, 2010)
The source made the active and inactive calls. The rule behind the calls is not given here.

Columns and labels:
[1] = tested on: HepG2; test: Growth inhibition of human HepG2 cells after 72 hrs by sulforhodamine B assay; format: functional, cell-based; conditions: HepG2, 72 h
[2] = Antioxidant activity assessed as galvinoxyl radical scavenging activity in methanol by UV-visible spectroscopy; format: functional
In short: (§1)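 The rate constant k (M−1 s−1) came from the slope of pseudo-first-order kobs against compound concentration. Some rates were instead taken from second-order kinetics at a 1/1 compound/GO• ratio. Values are mean±SD of three determinations.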

[3] = Antioxidant activity assessed as galvinoxyl radical scavenging activity in ethyl acetate by UV-visible spectroscopy; format: functional; in short: as §1
[4] = Stability in PBS at pH 7.4 by UV-visible spectroscopy in presence of HSA; format: physicochemical; conditions: buffer
[5] = Antioxidant activity assessed as against AAPH-induced oxidative damage of pBR322 plasmid DNA assessed as single strand breakage at 10 uM by gel electrophoresis; format: functional
In short: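 Supercoiled pBR322 plasmid DNA (100 ng) incubated with AAPH and/or test compound in PBS, pH 7.4, at 37 °C for 60 min. Strand breakage was assessed by agarose gel electrophoresis as conversion of the supercoiled form to open-circular (single-strand break) and linear (double-strand break) DNA.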

[6] = Stability in PBS at pH 7.4 by UV-visible spectroscopy; format: physicochemical; conditions: buffer

IC50 [1] [µM]	Stability [4]	Stability [6]	Structure (SMILES)	Activity [2] [M⁻¹ s⁻¹]	Activity [3] [M⁻¹ s⁻¹]	Activity [5]
> 300			COc1ccc(/N=C/c2ccc(O)cc2)cc1	2.48	1.1	
5.6	Stable	Unstable	Oc1ccc(/N=C/c2ccc(O)c(O)c2)cc1	14800	1080	Active
> 300			Oc1ccccc1/C=N/c1ccccc1 [2-((PHENYLIMINO)METHYL)PHENOL]	0.04	0.01	
108			Oc1ccc(/N=C/c2ccccc2)cc1 [4-(BENZYLIDENEAMINO)PHENOL]	120	31.9	
4.1			COc1cc([C@@H]2c3cc4c(cc3[C@@H](O[C@@H]3O[C@@H]5CO[C@@H](C)O[C@H]5[C@H](O)[C@H]3O)[C@H]3COC(=O)[C@H]23)OCO4)cc(OC)c1O [ETOPOSIDE]			
79.6			Oc1ccc(/C=C/c2cc(O)cc(O)c2)cc1 [RESVERATROL]	42	13.4	Active
